Laboratory results as given in ChEMBL document CHEMBL6115033, “Discovery of a Pyrazolopyridinone-Based MYC Inhibitor That Selectively Engages Intracellular c-MYC and Disrupts MYC-MAX Heterodimerization” (J Med Chem, 2025).
Activity calls are given as the source filed them. The calls are words filed in the database; no cut-off is given here.

What was measured:
MDA-MB-231 = test: Antiproliferative activity against human MDA-MB-231 cells assessed as cell viability incubated for 96 hrs by MTT assay; type: functional, cell-based; settings: MDA-MB-231, 96 h
Outline: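 Adherent cells (2000/well) attached overnight, then exposed to compounds at 0.14–100 µM for 96 h in DMEM with 10% FBS. MTT at 0.5 mg/mL for 4 h in the dark, formazan dissolved in DMSO, absorbance at 570 nm. Compounds were freshly prepared in DMSO, with DMSO below 1%.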

[1] = Antiproliferative activity against human P493-6 cells expressing MYC assessed as inhibition of cell proliferation incubated for 96 hrs by cell titer glo assay; type: functional, cell-based; settings: P493-6, 96 h
Outline: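 P493-6 cells (3000/well, RPMI) were seeded overnight at 37 °C, then given compounds at final 0.14–100 µM for 96 h. MYC-off cells were pretreated with 0.1 µg/mL tetracycline for 72 h. Read-out was CellTiter-Glo luminescence after equilibration to room temperature. IC50 was determined in high-MYC and MYC-off cells.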

[2] = Selectivity index, ratio of IC50 for antiproliferative activity against tetracycline-treated human P493-6 cells expressing MYC assessed as inhibition of cell proliferation to IC50 for antiproliferative activity against human P493-6 cells expressing MYC assessed as inhibition of cell proliferation; type: functional
Outline: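 MYC-off P493-6 cells obtained by 72 h pretreatment with 0.1 µg/mL tetracycline and compared with untreated MYC-high cells. Cells seeded at 3000 per 100 uL, held overnight at 37 °C, then treated at 0.14–100 uM final for 96 h. Viability read by CellTiter-Glo luminescence. IC50 values determined in both states and compared as a selectivity index.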

P493-6 [3] = test: Antiproliferative activity against human P493-6 cells expressing MYC assessed as inhibition of cell proliferation at 25 uM incubated for 96 hrs by cell titer glo assay; type: functional, cell-based
Outline: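 P493-6 cells, either untreated (high MYC) or MYC-off after 0.1 µg/mL tetracycline for 72 h, were exposed to 25 µM for 96 h. Read-out was % survival by CellTiter-Glo luminescence. Mean ± SD, n = 6, unpaired t-test.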

[4] = target: T1, c-Myc/c-Max (Homo sapiens) (UniProt P01106+P61244); test: Disruption of MYC-MAX interaction in human P493-6 cells at 25 uM incubated for 3 to 12 hrs by Western blot analysis; type: cell-based; settings: time 3-12 hrs
T1 sequence (P01106 whole entry): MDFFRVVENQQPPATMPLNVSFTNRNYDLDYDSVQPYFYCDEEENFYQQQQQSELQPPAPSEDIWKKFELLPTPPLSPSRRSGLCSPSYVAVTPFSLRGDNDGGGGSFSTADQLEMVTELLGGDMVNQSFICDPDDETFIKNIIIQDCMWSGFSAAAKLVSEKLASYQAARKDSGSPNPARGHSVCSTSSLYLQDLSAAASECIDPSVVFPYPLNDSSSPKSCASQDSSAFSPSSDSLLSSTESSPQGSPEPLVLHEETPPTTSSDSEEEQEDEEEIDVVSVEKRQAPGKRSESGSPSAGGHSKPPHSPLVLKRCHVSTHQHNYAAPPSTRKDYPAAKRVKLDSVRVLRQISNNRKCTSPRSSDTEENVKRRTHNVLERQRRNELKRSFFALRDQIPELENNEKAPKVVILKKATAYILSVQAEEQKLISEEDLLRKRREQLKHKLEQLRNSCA
T1 sequence (P61244 2-160 partner limits assumed): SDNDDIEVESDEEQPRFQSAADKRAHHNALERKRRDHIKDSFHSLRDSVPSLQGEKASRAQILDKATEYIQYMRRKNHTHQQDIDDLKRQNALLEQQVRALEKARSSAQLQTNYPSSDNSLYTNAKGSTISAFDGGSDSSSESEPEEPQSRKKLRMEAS
Outline: (§1)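 Cells were given 25 µM or DMSO for 0, 3, 5 and 12 h. Cytoplasmic and nuclear lysate fractions were pooled. 2 mg protein was immunoprecipitated with MYC antibody overnight, then protein A/G beads for 4 h at 4 °C. Bound MAX was detected by western blot and quantified relative to MYC; MAX input was also measured.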

[5] = target: T1, c-Myc/c-Max (Homo sapiens); test: Disruption of MYC-MAX interaction in human MDA-MB-468 cells at 25 uM incubated for 3 to 12 hrs by immunofluorescence analysis; type: cell-based; settings: time 3-12 hrs
[6] = target: T1, c-Myc/c-Max (Homo sapiens); test: Disruption of MYC-MAX heterodimerization in human P493-6 cells incubated for 12 hrs; type: cell-based; outline: as §1
[7] = target: T1, c-Myc/c-Max (Homo sapiens); test: Disruption of MYC-MAX interaction in human MDA-MB-468 cells assessed as reduction in myc level at 25 uM; type: cell-based
P493-6 [8] = test: Downregulation of MYC level in human P493-6 cells incubated for 24 hrs by Western blot analysis; type: functional, cell-based; settings: dose <= 50.0 µM
Outline: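 Cells (300,000/well) were plated 24 h, then exposed to graded concentrations or DMSO for 24 h. Laemmli lysates were run on 4–20% SDS-PAGE and immunoblotted for MYC. Levels were normalized to actin. Mean ± SD, n = 2, one-way ANOVA with Dunnett.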

P493-6 [9] = test: Downregulation of MYC level in human P493-6 cells measured at 20 to 60 mins by Western blot analysis; type: functional, cell-based; settings: time 20-60 min
Outline: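 Cells were pretreated with 25 µM or DMSO for 3 h, then given 50 µg/mL cycloheximide for the indicated times. MYC was measured by western blot, and half-life came from a one-phase exponential decay fit.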

MDA-MB-468 [10] = test: Downregulation of CDK2 mRNA expression in human MDA-MB-468 cells at 25 uM incubated for 12 hrs by qRT-PCR analysis; type: functional, cell-based
Outline: (§2)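 Cells (500,000/well) were cultured with or without 25 µM for the indicated time. Total RNA was extracted with TRIzol and reverse-transcribed. qPCR used SYBR green with target-gene primers, reported as ΔΔCT.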

MDA-MB-468 [11] = test: Downregulation of E2F2 mRNA expression in human MDA-MB-468 cells at 25 uM incubated for 12 hrs by qRT-PCR analysis; type: functional, cell-based; outline: as §2
P493-6 [12] = test: Downregulation of CDC25C mRNA expression in human P493-6 cells at 25 uM incubated for 12 hrs by qRT-PCR analysis; type: functional, cell-based; outline: as §2
P493-6 [13] = test: Downregulation of E2F1 mRNA expression in human P493-6 cells at 25 uM incubated for 12 hrs by qRT-PCR analysis; type: functional, cell-based; outline: as §2
MDA-MB-468 [14] = test: Downregulation of CCNA2 mRNA expression in human MDA-MB-468 cells at 25 uM incubated at 48 hrs by qRT-PCR analysis; type: functional, cell-based; outline: as §2
MDA-MB-468 [15] = test: Downregulation of CDK2 mRNA expression in human MDA-MB-468 cells at 25 uM incubated at 48 hrs by qRT-PCR analysis; type: functional, cell-based; outline: as §2
MDA-MB-468 [16] = test: Downregulation of CDC25C mRNA expression in human MDA-MB-468 cells at 25 uM incubated at 48 hrs by qRT-PCR analysis; type: functional, cell-based; outline: as §2
[17] = Induction of apoptosis in human P493-6 cells assessed as early apoptotic cells at 25 uM incubated for 24 hrs by Annexin V/PI staining based flow cytometry analysis (reference value: 2.52 %); type: functional
[18] = Induction of apoptosis in human P493-6 cells assessed as viable cells at 50 uM incubated for 24 hrs by Annexin V/PI staining based flow cytometry analysis (reference value: 90.8%); type: functional; settings: read-out: Activity
MDA-MB-468 [19] = test: Induction of apoptosis in human MDA-MB-468 cells cultured as 3D spheroids assessed as inhibition of cell growth incubated for 5 days; type: functional, cell-based; settings: time 5.0 day
Outline: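 Cells plated at 4000 per well in low-attachment 24-well plates and grown in Mammocult medium for 48 h to form mammospheres. Spheres then exposed to 25 uM compound for 5 days, with untreated control wells. Read-out was imaging of the mammospheres formed.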

[20] = target: T1, c-Myc/c-Max (Homo sapiens); test: Disruption of MYC-MAX interaction in human MDA-MB-468 cells at 25 uM incubated for 12 hrs by proximity ligation assay
MDA-MB-468 [21] = test: Antitumor activity against human MDA-MB-468 cells xenografted in mouse assessed as reduction in mYC expression at 10 mg/kg, sc measured at 14 to 26 days by IHC analysis; settings: time 14-26 day
MDA-MB-468 [22] = test: Antitumor activity against human MDA-MB-468 cells xenografted in mouse assessed as reduction in Ki67 expression at 10 mg/kg, sc measured at 14 to 26 days by IHC analysis; settings: time 14-26 day

SMILES: N#Cc1cc2c(-c3ccc(Cl)cc3)nn(-c3ccccc3)c2[nH]c1=O
- IC50 (MDA-MB-231): 10.6 µM
- IC50 [1]: 15.2 µM
- Ratio IC50 [2]: 3.9
- Activity (P493-6 [3]): Active
- Activity [4]: Active
- Activity [5]: Active
- Activity [6]: Active
- Activity [7]: Active
- Activity (P493-6 [8]): Dose-dependent-effect
- Activity (P493-6 [9]): Active
- Activity (MDA-MB-468 [10]): Active
- Activity (MDA-MB-468 [11]): Active
- Activity (P493-6 [12]): Active
- Activity (P493-6 [13]): Active
- Activity (MDA-MB-468 [14]): Active
- Activity (MDA-MB-468 [15]): Active
- Activity (MDA-MB-468 [16]): Active
- Activity [17]: 3.1%
- viability at 50 µM [18]: 77.2%
- Activity (MDA-MB-468 [19]): Active
- Activity [20]: Active
- Activity (MDA-MB-468 [21]): Active
- Activity (MDA-MB-468 [22]): Active
